How the values were obtained:
[1] = tested on: Huh-7; assay: Cytotoxicity against Huh7ET cell line containg HCV replicon at 10 uM assessed by measuring the beta-actin RNA level relative to control; assay type: functional, Homo sapiens
How it was run: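 Huh7 ET HCV replicon (luciferase reporter) cells treated at 10 µM in the same primary screen. Cellular β-actin RNA level is used to compute cytotoxicity, expressed as % of control.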

[2] = tested on: Huh-7; assay: Selectivity index (toxicity/antiviral activity); assay type: functional
How it was run: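 Huh7 ET HCV luciferase replicon cells, single 10 µM primary screen. Index is the ratio of β-actin RNA level (% control) to replicon-derived luciferase activity (% control).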

[3] = tested on: Hepatitis C virus; assay: Antiviral activity against HCV in Huh7 ETcell line at 10 uM assessed by measuring HCV-RNA-derived LUC activity relative to control; assay type: functional, Hepacivirus hominis
How it was run: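 Primary single-concentration screen (10 µM) in Huh7 ET cells carrying an HCV RNA replicon with a stable luciferase reporter. Replicon-derived luciferase activity serves as an indirect measure of HCV RNA and is expressed as % of control.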

[4] = tested on: HepG2; assay: Selectivity index (CC50/EC50) for inhibition of HBV replicative intermediate synthesis in human hepatoblastoma 2.2.15 cells; assay type: functional
How it was run: (§1)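 2.2.15 cells were dosed daily for nine days. CC50 is the neutral red uptake concentration causing a twofold reduction versus untreated cultures. EC50 is from blot hybridization of intracellular replicative intermediates or extracellular virion DNA, by linear regression. Index = CC50/EC50.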

[5] = tested on: Hepatitis B virus; assay: Inhibition of synthesis of extracellular virion DNA release in cultured human hepatoblastoma 2.2.15 cells; assay type: functional, organism-based; conditions: HepG2 2.2.15
How it was run: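 Confluent 2.2.15 cells were dosed daily for nine days. Culture medium was collected daily, and extracellular virion HBV DNA was assayed on days 0, 3, 6 and 9 by blot hybridization using ³²P-labelled HBV-specific probes. EC50 and EC90 (50%/90% inhibition) came from linear regression on all treated cultures, with SD taken from the regression standard error.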

[6] = tested on: Hepatitis B virus; assay: Inhibition of synthesis of intracellular HBV DNA replicative intermediates in cultured human hepatoblastoma 2.2.15 cells; assay type: functional, organism-based; conditions: HepG2 2.2.15
How it was run: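 2.2.15 cells were dosed daily for nine days and lysed 24 h after day 9. Intracellular HBV DNA replicative intermediates were measured by Southern/dot blot hybridization with ³²P-labelled HBV probes. EC50 and EC90 came from linear regression on combined treated-culture data, with SD from the regression standard error.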

[7] = tested on: HepG2; assay: Cytotoxicity against human hepatoblastoma 2.2.15 cells; assay type: functional
How it was run: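 Confluent HBV-producing 2.2.15 cells received compound daily for nine days. Cytotoxicity was read by neutral red dye uptake. CC50 is the concentration giving a twofold drop in uptake from the mean of untreated cultures.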

[8] = tested on: HepG2; assay: Selectivity index (CC50/EC50) for inhibition of HBV virion DNA synthesis in human hepatoblastoma 2.2.15 cells; assay type: functional; how it was run: as §1

| SMILES | Activity [1] [%] | Selectivity index [2] | Activity [3] [%] | Selectivity index [4] | EC50 [5] [µM] | EC90 [5] [µM] | EC50 [6] [µM] | EC90 [6] [µM] | CC50 [7] [µM] | Selectivity index [8] |
| --- | --- | --- | --- | --- | --- | --- | --- | --- | --- | --- |
| CCCCCCCCCCCCCCCCNc1nc(=O)c2c(nc(Br)n2Cc2ccc(OC)cc2)c(=O)[nH]1 | 3 | 0.043 | 70 | – | – | – | – | – | – | – |
| CCCCCCCCCCCCCCNc1nc(=O)c2c(nc(Br)n2Cc2ccc(OC)cc2)c(=O)[nH]1 | 34 | 0.532 | 64 | – | – | – | – | – | – | – |
| NC(=O)c1ncn([C@@H]2O[C@H](CO)[C@@H](O)[C@H]2O)n1 [RIBAVIRIN] | 12 | 0.42 | 89 | – | – | – | – | – | – | – |
| CCCCCCCCCCCCNc1nc(=O)c2c(nc(Br)n2Cc2ccc(OC)cc2)c(=O)[nH]1 | 47 | 1 | 47 | – | – | – | – | – | – | – |
| CCNc1nc(=O)c2c(nc(Br)n2Cc2ccc(OC)cc2)c(=O)[nH]1 | 65 | 1.912 | 34 | – | – | – | – | – | – | – |
| CCCCCCCCCCNc1nc(=O)c2c(nc(Br)n2Cc2ccc(OC)cc2)c(=O)[nH]1 | 32 | 0.604 | 53 | – | – | – | – | – | – | – |
| CNc1nc(=O)c2c(nc(Br)n2Cc2ccc(OC)cc2)c(=O)[nH]1 | 48 | 1.453 | 33 | – | – | – | – | – | – | – |
| CCCCCCCCNc1nc(=O)c2c(nc(Br)n2COCc2ccccc2)c(=O)[nH]1 | 61 | 2.1 | 29 | – | – | – | – | – | – | – |
| CCCCCCCCNc1nc(=O)c2c(nc(Br)n2Cc2ccccc2)c(=O)[nH]1 | 83 | 1.06 | 78 | 34 | 1.7 | 6.9 | 8.4 | 28 | 286 | 168 |
| CCCCCCCCNc1nc(=O)c2c(nc(Br)n2Cc2ccc(OC)cc2)c(=O)[nH]1 | 69 | 2.155 | 32 | – | – | – | – | – | – | – |
| COc1ccc(Cn2c(Br)nc3c(=O)nc(N)[nH]c(=O)c32)cc1 | 89 | 1.435 | 62 | – | – | – | – | – | – | – |
| COc1ccc(Cn2c(Br)nc3c(=O)nc(NCc4ccccc4)[nH]c(=O)c32)cc1 | 69 | 1.255 | 55 | – | – | – | – | – | – | – |
| Nc1ccn([C@@H]2CS[C@H](CO)O2)c(=O)n1 [LAMIVUDINE] | – | – | – | 8602 | – | 0.151 | 0.251 | 0.648 | 2160 | 44979 |

Reference: ChEMBL document CHEMBL1141861, “Synthesis and in vitro anti-hepatitis B and C virus activities of ring-expanded ('fat') nucleobase analogues containing the imidazo[4,5-e][1,3]diazepine-4,8-dione ring system” (Bioorg Med Chem Lett, 2005)
